Our source for the Drug uptake values is ChEMBL document CHEMBL1153433, “Design and synthesis of 2-amino-4-methylpyridine analogues as inhibitors for inducible nitric oxide synthase and in vivo evaluation of [18F]6-(2-fluoropropyl)-4-methyl-pyridin-2-amine as a potential PET tracer for inducible nitric oxide synthase” (J Med Chem, 2009).

The subject of this series is Liver. As to the kind of experiment: Biodistribution in LPS treated C57BL/6N mouse liver at 50 uCi/110 uL, iv administered 6 hrs […] LPS challenge measured after 30 mins post drug dose. It is filed as ADME, organism-based. The note with it: in vivo, 0.5 h. The method, boiled down:
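Male C57BL/6N mice, 6-8 weeks; LPS (E. coli O127:B8) in PBS, 10 mg/kg i.v., given 6 h before tracer. HPLC-purified [18F]tracer ~50 μCi in 10% ethanol/saline i.v. via tail vein. Killed at 5 min, 30 min, 1 h or 2 h; tissues weighed and gamma-counted against diluted injectate standards. Reported as %ID/g, mean ± SD, n = 4.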

For the compound `Cc1cc(N)nc(CC(C)[18F])c1` (stereo unspecified), the Drug uptake came to 7.06 % ID/g.
